What was measured:
[1] = tested on: Mus musculus; assay: Anti-seizure activity was evaluated by Subcutaneous pentylenetetrazole seizure test at dose 300 mg/kg after 4.0 hours; ++ denotes antiseizure activity; format: functional, organism-based; design: dose 300 mg/kg
How it was run: (§1)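 Phase I screen in mice: ip dosing at 30, 100, 300 and 600 mg/kg in 30% PEG 400, read 0.5 h and 4 h after. Pentylenetetrazol given sc at CD97 (85 mg/kg). Protection means no clonic spasm of at least 5 s over 30 min. Scored ++++ to + for 30 to 600 mg/kg.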

[2] = tested on: Mus musculus; assay: Median toxic dose was evaluated by […] through intraperitoneal administration; format: functional
[3] = species: Rattus norvegicus; assay: Protective index (TD50/ED50) was determined against scMet induced seizure in rat.; format: functional
How it was run: (§2)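 Oral dosing in 30% PEG 400: phase IV in mice (0.01 mL/g), phase VI in Sprague-Dawley rats (0.004 mL/g). ED50/TD50 found as in phase II, at the stated time of peak effect. MES current 50 mA in mice, 150 mA in rats. Toxicity by rotorod in mice; positional sense, gait and stance in rats. PI = TD50/ED50.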

[4] = tested on: Mus musculus; assay: (§3) Median effective dose was evaluated by Maximal electroshock seizure test through intraperitoneal administration; format: functional; conditions: ip
How it was run: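 Phase II in mice, ip dosing in 30% PEG 400. Groups of 6-12 mice per dose until at least three points fall in 10-90% protection.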

[5] = species: Mus musculus; assay: Time to peak toxicity was evaluated by Maximal electroshock seizure test in hours; format: functional
[6] = tested on: Mus musculus; assay: Median effective dose was evaluated by subcutaneous pentylenetetrazole seizure test through intraperitoneal administration; format: functional
How it was run: (§4)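 Phase II in mice, ip dosing in 30% PEG 400. Groups of 6-12 mice per dose until at least three points fall in 10-90% protection. […] MES: 50 mA, 0.2 s corneal. scMet: pentylenetetrazol 85 mg/kg sc.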

[7] = tested on: Mus musculus; assay: Anti-seizure activity was evaluated by Maximal electroshock seizure (MES) test at dose 300 mg/kg after 0.5 hours; ++ denotes antiseizure activity; format: functional, organism-based; design: dose 300 mg/kg
How it was run: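 Phase I screen in mice: ip injection at 30, 100, 300 and 600 mg/kg in 30% PEG 400 (0.01 mL/g). Test run 0.5 h and 4 h after dosing. 60-Hz AC, 50 mA, via corneal electrodes for 0.2 s. Protection means abolition of hind-leg tonic extension. Scored ++++ to + for activity at 30 to 600 mg/kg.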

[8] = tested on: Mus musculus; assay: Anti-seizure activity was evaluated by Neurologic toxicity (rotarod test) at dose 300 mg/kg after 0.5 hours; ++ denotes antiseizure activity; format: functional, organism-based; design: dose 300 mg/kg
How it was run: (§5)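 Phase I neurotoxicity in mice by rotorod ataxia test. Compound given ip at 30, 100, 300 or 600 mg/kg in 30% PEG 400, read 0.5 h and 4 h after. Scored ++++ to + for toxicity at 30 to 600 mg/kg; - means no toxicity.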

[9] = species: Rattus norvegicus; assay: Protective index (TD50/ED50) was determined against MES induced seizure in rat.; format: functional; how it was run: as §2
[10] = tested on: Mus musculus; assay: Anti-seizure activity was evaluated by Neurologic toxicity (rotarod test) at dose 600 mg/kg after 4.0 hours; + denotes neurotoxicity; format: functional, organism-based; design: dose 600 mg/kg; how it was run: as §5
[11] = species: Mus musculus; assay: Time to peak activity was evaluated by Maximal electroshock seizure test in hours; format: functional
[12] = species: Rattus norvegicus; assay: Total liver Protein up to 7th day was evaluated in mg/liver of chronic treated rats; format: functional
How it was run: (§6)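 Rats (eight per group) given 6 mg/kg po daily, then kept on the same regimen 2 more days. Weights taken on day 7. On day 8 rats decapitated; livers perfused with 0.9% NaCl, weighed and homogenized in 0.25 M sucrose. Microsomal assays per Franklin and Estabrook. Values given as average and deviation.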

[13] = tested on: Mus musculus; assay: […] was evaluated by Neurologic toxicity (rotarod test) in mice by oral administration; format: functional
How it was run: as §2, with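 “in rats. PTZ sc 85 mg/kg in mice, 70 mg/kg in rats. Toxicity by” for “in rats. Toxicity by”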

[14] = tested on: Mus musculus; assay: Anti-seizure activity was evaluated by Neurologic toxicity (rotarod test) at dose 600 mg/kg after 0.5 hours; + denotes neurotoxicity; format: functional, organism-based; design: dose 600 mg/kg; how it was run: as §5
[15] = species: Mus musculus; assay: Median hypnotic dose was evaluated by loss of righting reflex; format: functional
[16] = species: Rattus norvegicus; assay: zInduction of NADPH cytochrome C reductase enzyme was evaluated in units of nmol/min per mg liver of chronic treated rats; format: functional; how it was run: as §6
[17] = tested on: Mus musculus; assay: Median Effective dose was evaluated by Maximal electroshock seizure (MES) test in mice by oral administration; format: functional
[18] = tested on: Mus musculus; assay: Inhibition of seizures induced in mice by a convulsant dose of up to 300 mg/kg; d= No protection; format: functional, organism-based; design: dose 300 mg/kg
How it was run: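 Convulsant (bicuculline, picrotoxin, strychnine or PTZ) given at CD97 as a 0.5% solution. Observed 30 min (45 min for picrotoxin). PI uses ip mouse TD50.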

[19] = tested on: Mus musculus; assay: Inhibition of picrotoxin-induced seizures in mice by ip administration up to 300 mg/kg (d=No protection); format: functional, organism-based; design: dose 300 mg/kg
How it was run: (§7)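 Phase V differentiation in mice: test drug given ip at time of peak therapeutic effect, then the CD₉₇ of each convulsant (picrotoxin, bicuculline, strychnine) given ip as a 0.5% solution; observation 30 min for bicuculline and strychnine, 45 min for picrotoxin. Drug in 30% PEG 400, 0.01 mL/g. ED₅₀ with 95% confidence intervals from ≥3 points in the 10-90% protection range, groups of 6-12 mice.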

[20] = species: Rattus norvegicus; assay: Induction of p-nitroanisole-O-dimethylase enzyme was evaluated in units of nmol/min per mg liver of chronic treated rats; format: functional; how it was run: as §6
[21] = tested on: Mus musculus; assay: Time to peak effect in mice was evaluated by Neurologic toxicity (rotarod test) in hours by oral administration; format: functional
How it was run: as §2, with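 “in rats. PTZ sc 85 mg/kg in mice, 70 mg/kg in rats. Toxicity by” for “in rats. Toxicity by”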

[22] = tested on: Rattus norvegicus; assay: Median Effective dose was evaluated by Maximal electroshock seizure (MES) test in Rats by oral administration; format: functional
[23] = tested on: Mus musculus; assay: as §3; format: functional; conditions: ip; how it was run: as §4; remark: listed apart in the source
[24] = species: Rattus norvegicus; assay: Total body weight up to 7th day was evaluated in grams of chronic treated rats; format: functional; how it was run: as §6
[25] = tested on: Mus musculus; assay: Inhibition of seizures induced in mice by a convulsant dose of strychnine through ip administration; format: functional; how it was run: as §7
[26] = tested on: Rattus norvegicus; assay: […] was evaluated by Neurologic toxicity (rotarod test) in Rats by oral administration; format: functional
[27] = tested on: Mus musculus; assay: Anti-seizure activity was evaluated by Subcutaneous pentylenetetrazole seizure test at dose 600 mg/kg after 0.5 hours; + denotes neurotoxicity; format: functional, organism-based; design: dose 600 mg/kg; how it was run: as §1
[28] = tested on: Mus musculus; assay: Time to peak effect in mice was evaluated by Subcutaneous pentylenetetrazole seizure test in hours by oral administration; format: functional
How it was run: as §2, with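 “in rats. PTZ sc 85 mg/kg in mice, 70 mg/kg in rats. Toxicity by” for “in rats. Toxicity by”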

[29] = tested on: Mus musculus; assay: Median lethal dose was evaluated by mortality after 24 hr through ip injection administration; d= Hypnosis and death occurred; format: ADME, organism-based; conditions: in vivo
How it was run: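 Mice were dosed ip in 30% PEG 400. Mortality was scored 24 h after injection in groups of eight. The 24-h LD₅₀ was derived as for the ED₅₀/TD₅₀, with 95% confidence intervals.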

[30] = tested on: Rattus norvegicus; assay: Time to peak effect in Rats was evaluated by Subcutaneous pentylenetetrazole seizure test in hours by oral administration; format: functional
How it was run: as §2, with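 “in rats. PTZ sc 85 mg/kg in mice, 70 mg/kg in rats. Toxicity by” for “in rats. Toxicity by”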

[31] = species: Rattus norvegicus; assay: Induction of cytochrome P-450 enzyme was evaluated in units of nmol of enzyme/mg liver of chronic treated rats
[32] = tested on: Rattus norvegicus; assay: Time to peak effect in Rats was evaluated by Neurologic toxicity (rotarod test) in hours by oral administration; format: functional
[33] = tested on: Mus musculus; assay: Time to peak effect in mice was evaluated by Maximal electroshock seizure (MES) test in hours by oral administration; format: functional
How it was run: as §2, with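 “in rats. PTZ sc 85 mg/kg in mice, 70 mg/kg in rats. Toxicity by” for “in rats. Toxicity by”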

[34] = tested on: Rattus norvegicus; assay: Median Effective dose was evaluated by Subcutaneous pentylenetetrazole seizure test in Rats by oral administration up to 40 mg/kg; b=no protection; format: functional, organism-based; design: dose 40 mg/kg
How it was run: as §2, with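 “in rats. PTZ sc 85 mg/kg in mice, 70 mg/kg in rats. Toxicity by” for “in rats. Toxicity by”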

[35] = tested on: Rattus norvegicus; assay: The loss of righting reflex time was evaluated in chronic treated rats by hexobarbital injection at a hypnotic dose 100 mg/kg; format: functional
How it was run: (§8)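 Rats, eight per group, dosed po daily: vehicle for 4 days then 6 mg/kg on day 5 (acute), or 6 mg/kg daily for 5 days (chronic). Hexobarbital 100 mg/kg ip on day 6. Loss-of-righting-reflex time recorded to the nearest minute; group mean taken.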

[36] = species: Mus musculus; assay: Anti-seizure activity was evaluated by Neurologic toxicity (rotarod test) after 4.0 hours; - denotes no antiseizure activity; format: functional, organism-based; how it was run: as §5
[37] = tested on: Rattus norvegicus; assay: Time to peak effect in Rats was evaluated by Maximal electroshock seizure (MES) test in hours by oral administration; format: functional
How it was run: as §2, with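 “in rats. PTZ sc 85 mg/kg in mice, 70 mg/kg in rats. Toxicity by” for “in rats. Toxicity by”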

[38] = tested on: Rattus norvegicus; assay: The loss of righting reflex time was evaluated in acute control rats by hexobarbital injection at a hypnotic dose 100 mg/kg; format: functional; how it was run: as §8
[39] = tested on: Mus musculus; assay: Median Effective dose was evaluated by Subcutaneous pentylenetetrazole seizure test in mice by oral administration; format: functional

COc1ccc(CC(=O)NS(=O)(=O)C(F)(F)F)cc1
Activity [1]: Antiseizure activity
TD50 [2]: 557 mg/kg
PI [3]: 10
ED50 [4]: 33 mg/kg
TPE [5]: 0.5
ED50 [6]: 53 mg/kg
Activity [7]: Antiseizure activity
Activity [8]: Antiseizure activity
PI [9]: 17
Activity [10]: Antiseizure activity
TPE [11]: 2

O=C(Cc1ccccc1)NS(=O)(=O)C(F)(F)F
Protein [12]: 40.4
TD50 [13]: > 1000 mg/kg
Activity [14]: Antiseizure activity
TD50 [2]: 329 mg/kg
PI [3]: 34
HD50 [15]: 522 mg/kg
Induction [16]: 109.9
ED50 [17]: 8.4 mg/kg
ED50 [18]: No protection
ED50 [19]: No protection
Induction [20]: 0.36
TPE [5]: 24
ED50 [6]: 10 mg/kg
TPE [21]: 24 h
ED50 [22]: 6.1 mg/kg
ED50 [23]: 6.2 mg/kg
Weight [24]: 128.8
ED50 [25]: 56 mg/kg
TD50 [26]: 40 mg/kg
Activity [27]: Antiseizure activity
TPE [28]: 8 h
LD50 [29]: No protection
TPE [30]: 8 h
Induction [31]: 0.41
PI [9]: 53
TPE [32]: 24 h
TPE [33]: 8 h
ED50 [34]: No protection
Sleep time [35]: 51
Activity [36]: No activity
TPE [37]: 8 h
Sleep time [38]: 33
TPE [11]: 6
ED50 [39]: 60 mg/kg

Source: ChEMBL document CHEMBL1129543, “Synthesis and evaluation of N-(phenylacetyl)trifluoromethanesulfonamides as anticonvulsant agents” (J Med Chem, 1996)
